The results in this text go back to ChEMBL document CHEMBL2069238, “Discovery of potent and selective rhodanine type IKKβ inhibitors by hit-to-lead strategy” (Bioorg Med Chem Lett, 2012).

In the first assay the target is T1, Inhibitor of nuclear factor kappa-B kinase subunit beta (Homo sapiens) (UniProt O14920).
T1 sequence (whole entry): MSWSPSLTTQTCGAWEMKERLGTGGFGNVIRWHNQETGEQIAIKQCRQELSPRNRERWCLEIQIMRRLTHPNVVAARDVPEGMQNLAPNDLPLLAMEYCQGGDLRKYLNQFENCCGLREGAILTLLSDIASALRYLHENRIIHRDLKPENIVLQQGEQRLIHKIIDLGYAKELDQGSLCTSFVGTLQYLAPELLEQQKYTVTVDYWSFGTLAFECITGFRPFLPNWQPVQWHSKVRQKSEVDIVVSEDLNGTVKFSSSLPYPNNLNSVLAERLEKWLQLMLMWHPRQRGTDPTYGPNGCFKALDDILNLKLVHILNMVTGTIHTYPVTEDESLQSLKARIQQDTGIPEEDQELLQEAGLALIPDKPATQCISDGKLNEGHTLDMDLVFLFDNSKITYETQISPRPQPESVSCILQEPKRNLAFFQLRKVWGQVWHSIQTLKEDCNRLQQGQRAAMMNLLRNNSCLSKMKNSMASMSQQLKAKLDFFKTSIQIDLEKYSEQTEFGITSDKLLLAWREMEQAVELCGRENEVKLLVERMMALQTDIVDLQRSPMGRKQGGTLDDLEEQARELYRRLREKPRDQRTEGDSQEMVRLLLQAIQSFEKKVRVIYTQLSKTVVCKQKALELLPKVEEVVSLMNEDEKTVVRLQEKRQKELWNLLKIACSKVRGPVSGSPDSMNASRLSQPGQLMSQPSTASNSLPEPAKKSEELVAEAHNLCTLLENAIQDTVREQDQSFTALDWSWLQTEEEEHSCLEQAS
Description: Inhibition of IKKbeta using 5FAM-GRHDSGLDSMK-NH2 as substrate at 10 uM incubated for 10 mins prior to substrate addition by IMAP-TR-FRET assay. (Time-resolved FRET reads energy transfer from a long-lived donor to a nearby acceptor.)
As usually defined, the inhibition is the drop in the measured response relative to a control, in per cent. With `CCN(CC)CCCOc1ccc(N2C(=O)/C(=C/c3ccc(-c4cccc(C(N)=O)c4)o3)SC2=S)cc1`, the inhibition is 87.1%.
On the same count and under the same terms, in the case of `NC(=O)c1ccc(Oc2ccc(/C=C3\SC(=S)N(c4ccc(OCCCN5CCCCC5)cc4)C3=O)cc2)cc1` it was 81.2%; in that of `NC(=O)c1ccccc1Oc1ccc(/C=C2\SC(=S)N(c3ccc(OCCCN4CCCCC4)cc3)C2=O)cc1`, 18.6%.
The same measure, in the same setting: in the case of `CCN(CC)CCCOc1ccc(N2C(=O)/C(=C/c3ccc(Oc4ccccc4C(N)=O)cc3)SC2=S)cc1` it was 4.8%.
On the same count and under the same terms, under `NC(=O)c1cccc(Oc2ccc(/C=C3\SC(=S)N(c4ccc(OCCCN5CCOCC5)cc4)C3=O)cc2)c1` stands 48.8%; under `CCN(CC)CCOc1ccc(N2C(=O)/C(=C/c3ccc(Oc4ccccc4C(N)=O)cc3)SC2=S)cc1`, 1.6%; under `CCN(CC)CCOc1ccc(N2C(=O)/C(=C/c3ccc(Oc4ccc(C(N)=O)cc4)cc3)SC2=S)cc1`, 62.6%.
On to `CN1CCN(CCCCCOc2ccc(N3C(=O)/C(=C/c4ccc(Oc5ccc(C(N)=O)cc5)cc4)SC3=S)cc2)CC1`, for which the inhibition was 89.3%.
Regarding `CCN(CC)CCCOc1ccc(N2C(=O)/C(=C/c3ccc(-c4ccc(C(N)=O)cc4)o3)SC2=S)cc1`, the inhibition stood at 77.2%.
`CCN(CC)CCCOc1ccc(N2C(=O)/C(=C/c3ccc(Oc4ccc(C(N)=O)cc4)cc3)SC2=S)cc1` came in with an inhibition of 95.7%.
Still for that read-out and setting: under `CCN(CC)CCCOc1ccc(N2C(=O)/C(=C/c3c(Cl)cccc3Cl)SC2=S)cc1` stands 3.4%; under `CCN(CC)CCCOc1ccc(N2C(=O)/C(=C/c3ccc(Oc4cccc(C(N)=O)c4)cc3)SC2=S)cc1`, 84.9%; under `NC(=O)c1cccc(-c2ccc(/C=C3\SC(=S)N(c4ccc(OCCCN5CCOCC5)cc4)C3=O)o2)c1`, 2.1%.
Same read-out and setting: in the case of `CCN(CC)CCCOc1ccc(N2C(=O)/C(=C/c3ccc4ccccc4c3)SC2=S)cc1` it was 23.4%.

A further assay concerns the target T2, Inhibitor of nuclear factor kappa-B kinase subunit beta (Homo sapiens, UniProt O14920).
T2 sequence (O14920 whole entry): T1 sequence (whole entry)
Nature of the assay: Inhibition of IKKbeta using 5FAM-GRHDSGLDSMK-NH2 as substrate incubated for 10 mins prior to substrate addition by IMAP-TR-FRET assay.
By IC50 is commonly meant the concentration that gives 50% inhibition. Take `CCN(CC)CCCOc1ccc(N2C(=O)/C(=C/c3ccc(-c4cccc(C(N)=O)c4)o3)SC2=S)cc1`: half-maximal inhibition (IC50) required 5.7 µM.
For `NC(=O)c1ccc(Oc2ccc(/C=C3\SC(=S)N(c4ccc(OCCCN5CCCCC5)cc4)C3=O)cc2)cc1`, 4.2 µM corresponded to half-maximal inhibition (IC50).
Still for that read-out and setting: in the case of `CCN(CC)CCOc1ccc(N2C(=O)/C(=C/c3ccc(Oc4ccc(C(N)=O)cc4)cc3)SC2=S)cc1` it was 8.7 µM.
On the same count and under the same terms, in the case of `CN1CCN(CCCCCOc2ccc(N3C(=O)/C(=C/c4ccc(Oc5ccc(C(N)=O)cc5)cc4)SC3=S)cc2)CC1` it was 0.16 µM.
The same measure, in the same setting: in the case of `CCN(CC)CCCOc1ccc(N2C(=O)/C(=C/c3ccc(-c4ccc(C(N)=O)cc4)o3)SC2=S)cc1` it was 3.3 µM.
`CCN(CC)CCCOc1ccc(N2C(=O)/C(=C/c3ccc(Oc4ccc(C(N)=O)cc4)cc3)SC2=S)cc1` came in with an IC50 of 2.6 µM.
Same read-out and setting: in the case of `CCN(CC)CCCOc1ccc(N2C(=O)/C(=C/c3ccc(Oc4cccc(C(N)=O)c4)cc3)SC2=S)cc1` it was 7.3 µM.

Another assay concerns the target T1, Inhibitor of nuclear factor kappa-B kinase subunit beta (Homo sapiens). Description: Inhibition of IKKbeta in human HeLa cells assessed as inhibition of TPA-induced NFkappaB activation at 10 uM incubated for 1 hr prior to TPA-challenge measured after 8 hrs by luciferase reporter gene assay. It counts as cell-based. The essentials: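 HeLa cells transfected with an NF-κB luciferase reporter plasmid, pre-treated with inhibitor for 1 h, then stimulated with TPA (50 ng/mL) for 8 h. Luciferase activity normalized to protein content of each extract, expressed as relative luciferase units per mg versus non-treated cells; n = 3.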
A general note: A reporter such as luciferase makes a cellular process visible.
On to `CCN(CC)CCCOc1ccc(N2C(=O)/C(=C/c3ccc(-c4cccc(C(N)=O)c4)o3)SC2=S)cc1`, for which the inhibition turned out to be 59.1%.
In the case of `NC(=O)c1ccc(Oc2ccc(/C=C3\SC(=S)N(c4ccc(OCCCN5CCCCC5)cc4)C3=O)cc2)cc1`, the inhibition was 48.2%.
Still for that read-out and setting: in the case of `CCN(CC)CCOc1ccc(N2C(=O)/C(=C/c3ccc(Oc4ccc(C(N)=O)cc4)cc3)SC2=S)cc1` it was 58.5%; in that of `CCN(CC)CCCOc1ccc(N2C(=O)/C(=C/c3ccc(-c4ccc(C(N)=O)cc4)o3)SC2=S)cc1`, 57.4%.
On the same count and under the same terms, under `CCN(CC)CCCOc1ccc(N2C(=O)/C(=C/c3ccc(Oc4ccc(C(N)=O)cc4)cc3)SC2=S)cc1` stands 46.6%; under `CCN(CC)CCCOc1ccc(N2C(=O)/C(=C/c3ccc(Oc4cccc(C(N)=O)c4)cc3)SC2=S)cc1`, 39.3%.

The next assay has as its target T3, Inhibitor of nuclear factor kappa-B kinase subunit beta (Mus musculus, UniProt O88351).
T3 sequence (O88351 whole entry): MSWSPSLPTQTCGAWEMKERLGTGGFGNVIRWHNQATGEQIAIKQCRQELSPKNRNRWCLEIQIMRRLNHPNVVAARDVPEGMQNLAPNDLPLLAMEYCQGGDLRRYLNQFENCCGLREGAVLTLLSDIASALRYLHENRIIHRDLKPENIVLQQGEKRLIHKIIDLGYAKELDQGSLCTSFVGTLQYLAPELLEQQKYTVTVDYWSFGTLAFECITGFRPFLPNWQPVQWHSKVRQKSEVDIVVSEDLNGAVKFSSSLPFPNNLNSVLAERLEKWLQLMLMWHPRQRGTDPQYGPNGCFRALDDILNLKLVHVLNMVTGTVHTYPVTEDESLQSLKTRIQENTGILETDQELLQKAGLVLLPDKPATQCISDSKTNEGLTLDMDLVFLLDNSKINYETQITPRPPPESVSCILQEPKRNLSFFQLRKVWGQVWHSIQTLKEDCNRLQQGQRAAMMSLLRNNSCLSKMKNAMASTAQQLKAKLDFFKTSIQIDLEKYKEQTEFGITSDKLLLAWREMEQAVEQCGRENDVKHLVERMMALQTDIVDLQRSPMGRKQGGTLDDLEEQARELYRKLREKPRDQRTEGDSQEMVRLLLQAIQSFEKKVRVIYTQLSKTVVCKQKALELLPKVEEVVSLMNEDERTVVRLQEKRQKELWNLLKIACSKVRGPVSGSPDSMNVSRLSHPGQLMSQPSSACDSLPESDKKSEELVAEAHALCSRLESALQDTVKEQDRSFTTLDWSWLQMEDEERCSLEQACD
Description: Inhibition of IKKbeta in mouse CIA model splenocytes assessed as inhibition of TNFalpha production after 72 hrs by ELISA. In kind it is cell-based. Put shortly:
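Spleens from collagen type II-immunized mice were taken 8 weeks after primary immunization. Red cells were lysed with 0.83% ammonium chloride, and cells were strained and resuspended in RPMI 1640 at 1 × 10^6 cells/well, then exposed to inhibitor for 72 h. Supernatant TNFα was measured by sandwich ELISA with an alkaline phosphatase chromogenic read at 405 nm, quantified against a recombinant murine TNFα standard curve.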
(In general: ELISA stands for enzyme-linked immunosorbent assay.)
As for `NC(=O)c1ccc(Oc2ccc(/C=C3\SC(=S)N(c4ccc(OCCCN5CCCCC5)cc4)C3=O)cc2)cc1`, the IC50 turned out to be 30 µM.
As to `CCN(CC)CCOc1ccc(N2C(=O)/C(=C/c3ccc(Oc4ccc(C(N)=O)cc4)cc3)SC2=S)cc1`, the IC50 was determined as 8 µM.
Same read-out and setting: under `CCN(CC)CCCOc1ccc(N2C(=O)/C(=C/c3ccc(Oc4ccc(C(N)=O)cc4)cc3)SC2=S)cc1` stands 8 µM; under `CCN(CC)CCCOc1ccc(N2C(=O)/C(=C/c3ccc(Oc4cccc(C(N)=O)c4)cc3)SC2=S)cc1`, 10 µM.
